# Screening results deposited in PubChem BioAssay by Broad Institute.
# Most compounds without a hit are left out; they make up all but 2% or so of the library.
# FN deposit inh – fibronectin deposition inhibition; inhibition, % at 12.6 µM; AH1F fibroblasts, Alexa488-fibronectin deposition fluorescence, overnight; 350,000 compounds, 0.086% hits;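 active means mean inhibition across replicates of 30% or more, regardless of how many single replicates reach that level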;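 further: positive control wells lacked labelled fibronectin entirely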
#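 Material: AH1F fibroblast monolayer depositing Alexa488-labelled fibronectin into matrix / Amount: 10000 AH1F cells per well / Signal: fluorescence 485/525 nm / Medium: DMEM, 2% serum / Compound: single dose, pinned / Incubation: 1 h cell adhesion before compound, then overnight fibronectin incubation / Reagent: Alexa488-FN, 24 nM final / Read-out: inhibition of fibronectin deposition signal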
# CaV13 ICDI inh – Disruptors of the CACNA1D IQ motif to Ca2+-dependent inactivation inhibitor domain association, primary screening, Förster resonance energy transfer in intact living …; inhibition, % at 12.3 µM; HEK cells, CFP/YFP FRET ICDI-IQ, plate reader, 10 min; percent FRET-ratio fall versus neutral wells; 340,000 compounds, 0.098% hits;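 active means mean replicate inhibition of at least 30% and at least 1% of replicates passing that level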;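 further: 0% = median of the neutral control wells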
# Xi reactivation – activators of X-chromosome reactivation in mouse fibroblasts. XiGFP mouse fibroblasts, % GFP-positive cells imaging, 3 d; cells co-treated with 5-aza-dC sensitizer; scaled so ellipticine positive control = 100%. activation, % at 7.58 µM. 360,000 compounds, 0.055% hits. AID 743238;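 active means mean normalized replicate activation at least 10% and every replicate at or above 10%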;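 further: 0% = median of on-plate neutral control wells and 100% = ellipticine 6 µM median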
#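 Material: SV40-immortalized XiGFP fibroblast cells, line 68-5-11 | Buffer or medium: DMEM containing 5-aza-dC | Dosing: One concentration, pinned | Times: 3 d treatment, 15 min room-temperature fixation | Controls: Ellipticine 6 µM positive control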
# CASP6 VEID inh – blocks human caspase-6 cleavage activity | inhibition, % at 12.5 µM | purified caspase-6, Z-VEID-R110 cleavage fluorescence | AID 686996 | 350,000 compounds, 0.53% hits | P55212;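 active means mean inhibition across replicates at least about 35%, with every replicate also reaching that limit, limit read from the data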;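 further: 0% = median of neutral control wells and 100% = no fluorescence left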
# Target sequence (P55212 24-179 limits assumed): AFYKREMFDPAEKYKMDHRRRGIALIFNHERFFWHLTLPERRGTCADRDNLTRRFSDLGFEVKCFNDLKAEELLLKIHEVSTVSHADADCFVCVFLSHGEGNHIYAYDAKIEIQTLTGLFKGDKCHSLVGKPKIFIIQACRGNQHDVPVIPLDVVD
# Target sequence (P55212 194-293 limits assumed): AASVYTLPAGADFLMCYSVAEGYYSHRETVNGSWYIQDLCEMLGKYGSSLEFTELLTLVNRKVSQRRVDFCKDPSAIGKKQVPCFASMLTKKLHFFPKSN
# DENV2 CPE rescue – inhibitors of DENV2 cytopathic effect; DENV2-infected cells, cytopathic effect rescue, plate reader; AID 651640; 350,000 compounds, 1.7% hits; CPE inhibition, % at 9.99 µM; in the data active means CPE inhibition above about 20%, passing the limit was not always enough; tested in BHK-21 cells;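 further: 0% = median of neutral control wells and 100% = median of positive control wells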
# * marks the source's active call; other numbers are inactive results; ? = inconclusive; . = no result given; + = active, no number; ! = not confirmed by another sample.
SMILES,FN deposit inh,CaV13 ICDI inh,Xi reactivation,CASP6 VEID inh,DENV2 CPE rescue
C/C(=N/NS(=O)(=O)c1ccc(Cl)cc1)c1cccc(NC(=O)c2ccncc2)c1,.,.,0,92*,-3
C/C=C/c1ccc2c(c1)[C@H]1[C@H](CCN1C(=O)COC)[C@@H](CO)N2,-20,.,0,.,.
c1cncc(-c2cnc3ccccc3c2)c1,2,-4,0,-1,-6
COc1ccc2c3c(n(C)c2c1)[C@@H](CO)N(CC1CCCC1)CC31CCN(C(=O)Nc2ccccc2)CC1,.,.,0,-8,-11
CC(C)NC(=O)N[C@@H]1CC[C@@H](CC(=O)NCc2ccc(Oc3ccccc3)cc2)O[C@@H]1CO,-1,.,0,2,-3
C[C@H](CO)N1C[C@H](C)[C@H](CN(C)C(=O)Nc2ccccc2)Oc2ccc(NC(=O)CCCCCC(=O)Nc3ccccc3N)cc2C1=O,.,.,0,2,52*
Cc1ccc(N2C(=O)c3ccccc3C2(O)c2ccccc2)cc1 (stereo not drawn),.,-6,0,-3,-9
COCC(=O)Nc1ccc2c(c1)C(=O)N(C)C[C@H](OC)[C@H](C)CN(CCc1ccccc1)[C@H](C)CO2,0,.,0,0,-1
Cc1c(C(=O)NCCCN2CCOCC2)sc2nc(-c3ccccc3)cn12,-6,-5,0,-3,87*
Cc1ccc(-c2cccc(C3CC=CC4C3C(=O)N(Cc3ccccc3)C4c3ccc(C(F)(F)F)cc3)c2)cc1 (stereo not drawn),-7,-14,1,-2,93*
C[C@@H]1CN([C@@H](C)CO)C(=O)Cc2cc(NS(=O)(=O)c3ccc(Cl)cc3)ccc2O[C@@H]1CN(C)S(=O)(=O)c1ccc(Cl)cc1,.,.,0,5,47*
C[C@@H]1CN([C@H](C)CO)C(=O)c2cc(NC(=O)Nc3ccc(C(F)(F)F)cc3)ccc2O[C@@H]1CN(C)Cc1ccccc1,.,.,-1,1,83*
O=C1c2ccccc2NC(c2ccc(-c3cccc(F)c3)o2)N1O (stereo not drawn),6,-5,0,2,-3
C[C@@H]1CN([C@@H](C)CO)C(=O)c2cc(NS(C)(=O)=O)ccc2O[C@H]1CN(C)Cc1ccc(-c2ccccc2)cc1,11,.,0,1,32*
CCS(=O)(=O)Nc1ccc2c(c1)C(=O)N(C)C[C@H](OC)[C@@H](C)CN(C(=O)COC)[C@H](C)CO2,-8,.,0,0,82*
CCc1cc2c(=O)[nH]c(COC)nc2s1,-7,-5,0,2,46*
CCCCSc1nc2c(cnn2-c2ccc(C)c(C)c2)c(=O)[nH]1,-7,-7,0,0,50*
O=C(Nc1ccc2c(c1)[C@H]1C[C@H](CC(=O)N3CCCCC3)O[C@@H](CO)[C@H]1O2)Nc1ccccc1F,0,.,0,36*,1
COc1cc(OC)c2c(c1O)OC(c1ccccc1)CC2=O (stereo not drawn),.,.,.,40*,-4
Cc1ccc(S(=O)(=O)N(C)C[C@@H]2Oc3ccc(NC(=O)Nc4cccc5ccccc45)cc3C(=O)N([C@H](C)CO)C[C@@H]2C)cc1,.,.,-1,.,.
COc1cccc(/C=C/c2ccc3cccc(O)c3n2)c1OC,3,-5,1,-1,-3
C[C@@H]1CN([C@@H](C)CO)C(=O)c2cc(NS(=O)(=O)c3ccc(Cl)cc3)ccc2O[C@H]1CN(C)CC1CC1,.,.,0,0,29*
CC(=O)Nc1ccc2c(c1)CC(=O)N(C)C[C@@H](C)[C@@H](CN(C)C(C)=O)O2,.,.,0,.,.
NC(=NC(=O)c1cccc(C(F)(F)F)c1)c1ccc(C(F)(F)F)cn1,3,-4,22*,0,5
CCCC(=O)Nc1ccc2c(c1)C(=O)N(C)C[C@@H](OC)[C@H](C)CN(C(=O)CC)[C@@H](C)CO2,9,.,1,.,.
SMILES,FN deposit inh,CaV13 ICDI inh,Xi reactivation,CASP6 VEID inh,DENV2 CPE rescue
O=S(=O)(O)c1cc(O)c2ccc(Nc3ccccc3)cc2c1,.,-6,0,95*,12
NC(=O)c1cc2cc(Cl)ccc2oc1=Nc1cccc(C(F)(F)F)c1,-2,-7,0,-1,66*
C[C@@H]1CCCCO[C@H](CN(C)C(=O)NC2CCCCC2)[C@H](C)CN([C@@H](C)CO)C(=O)c2cc(NC(=O)c3ccccc3)ccc2O1,2,.,0,.,43*
CCCCCN(C(=O)CCc1cn(CCCCC)c2ccccc12)c1ccc(Oc2cccnc2)cc1,14,.,1,9,91*
COc1ccccc1CN1[C@H](CO)[C@@H](c2ccccc2)C12CN(C(=O)c1ccccn1)C2,.,.,0,-1,89*
COc1cc(/C=N/NC(=O)c2nc(-c3ccccc3)n(-c3ccccc3)n2)ccc1O,1,-17,0,.,.
CO[C@H](CN(C)C(=O)Nc1ccc(C(F)(F)F)cc1)[C@@H](C)CN(Cc1ccccc1Cl)[C@H](C)CO,8,.,0,-3,2
CN1C(=O)c2cccc3c(S(=O)(=O)N(C)C)ccc1c23,3,-7,0,0,14
COCC(=O)N1CC[C@H]2[C@H](CO)Nc3ccc(-c4cccc(C(=O)N(C)C)c4)cc3[C@H]21,-7,.,0,.,-18
S=C(Nc1ccc2nsnc2c1)N1CCCCCC1,.,-8,0,56*,5
CCn1c(C)nc2cc(C(=O)NN=Cc3ccc([N+](=O)[O-])cc3)ccc21,31*,-3,0,4,2
O=C(c1cccc(F)c1)N1CC(=O)N2[C@H](CO)[C@H](c3ccc(-c4ccccc4)cc3)[C@@H]2C1,.,.,1,.,.
C[C@H]1CN([C@@H](C)CO)C(=O)c2cc(NC(=O)Nc3ccccc3)ccc2O[C@@H]1CN(C)C(=O)Nc1ccc(C(F)(F)F)cc1,.,.,0,-1,22*
CCC(=O)Nc1ccc2c(c1)C(=O)N(C)C[C@@H](OC)[C@H](C)CN(C(=O)COC)[C@H](C)CO2,-1,.,1,-2,-4
C[C@@H]1CCCCO[C@@H](CN(C)S(C)(=O)=O)[C@@H](C)CN([C@H](C)CO)C(=O)c2cc(NC(=O)c3ccccc3)ccc2O1,.,.,0,0,85*
CNC(=O)C[C@H]1CC[C@H]2[C@H](COc3ccc(NC(=O)Nc4cccc(F)c4)cc3C(=O)N2C)O1,-30,.,0,.,-6
CC(C)CC#Cc1cnc2c(c1)C(=O)N([C@H](C)CO)C[C@@H](C)[C@H](CN(C)C(=O)C1CCOCC1)O2,.,.,-1,0,38*
COCCNC(=O)C[C@H]1CC[C@@H]2[C@H](COC[C@@H](O)CN2C(=O)Nc2ccccc2OC)O1,-4,.,0,0,-1
COc1ccc(-c2cc3nc(-c4ccccc4)cc(N4CCN(C(=O)c5ccsc5)CC4)n3n2)cc1,-6,-5,0,-2,63*
C[C@@H]1CN([C@H](C)CO)C(=O)c2cc(NC(=O)Cc3cn(C)c4ccccc34)ccc2O[C@H]1CN(C)S(=O)(=O)c1ccc(F)cc1,-12,-6,0,-1,58*!
COc1ccc(CN(C)C[C@@H]2Oc3ccc(NC(=O)Nc4ccc(C(F)(F)F)cc4)cc3C(=O)N([C@@H](C)CO)C[C@H]2C)cc1,-11,.,1,0,44*
C[C@H](O)C#Cc1ccc2c(c1)O[C@H](CN(C)C(=O)C1CC1)[C@@H](C)CN([C@@H](C)CO)S2(=O)=O,-3,.,0,1,57*
COc1cccc(C(=O)NCc2ccc3c(c2)OCO3)c1,-24,-4,0,-2,-2
O=C(CCNC(=O)OCC1c2ccccc2-c2ccccc21)NOCc1ccccc1,19,-4,0,-3,29*
COc1cc(-c2nnc(COC(=O)c3ccc([N+](=O)[O-])o3)o2)cc(OC)c1OC,.,-3,0,58*,?
